XBP1 UPR activ: adaptive UPR (XBP1) activation; AID 463104; CHO-XBP1 luciferase reporter, IRE1-XBP1 UPR activation, luminescence; percent of tunicamycin response, DMSO as zero; 330,000 compounds, 0.33% hits; activation, % at 20 µM;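 active = versus positive control, 20 µM dose yields 30% or more activation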;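 also: 100% = tunicamycin at 10 µg/mL and 0% = DMSO only wells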
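Material: CHO-XBP1 cells stably carrying IRE1-XBP1-driven luciferase reporter / Amount: 1000 cells per well / Compound: 20 µM, 1% DMSO / Times: 6 h treatment, 37 °C / Detection: luciferase luminescence / Measure: % activation of reporter signal versus tunicamycin and DMSO controls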
Lmaj promast: Leishmania major promastigote growth inhibition; Leishmania major promastigotes, resazurin fluorescence viability; inhibition, % at 10 µM; 200,000 compounds, 9% hits; in the data active = inhibition above about 50%;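 also: promastigotes grown with compound for 44 hours at 28 °C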
CHOP inhibitor: blocks CHOP induction under ER stress. 220,000 compounds, 3.8% hits. inhibition, % at 10 µM. CHO-K1 CHOP-promoter luciferase, tunicamycin-induced, 15-18 h;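 active = compounds that reduced the stress-induced luciferase reporter signal by more than about 70% of percent inhibition, limit read from the data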;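 also: 0% = tunicamycin plus vehicle and 100% = wells without tunicamycin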
Dynein cargo inh: blocks dynein driven cargo transport along microtubules; 3617.4 mouse cells, GR-EGFP nuclear translocation imaging; test concentration mostly 20 µM; stimulated with dexamethasone, 1 µM; hits give low values; z-score, hits read low; 220,000 compounds, 0.47% hits;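 active = plate z-score of nuclear minus cytoplasmic receptor signal below a set negative limit, without overly bright fluorescence or cell loss, cut at about -3.5 in these data, passing the limit was not always enough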;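 also: z-score of nuclear minus cytoplasmic ring GR-EGFP intensity difference per well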
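Buffer or medium: tet-free, stripped-serum medium; Also added: dexamethasone, 1.0 µM final; Technique: high-content fluorescence imaging after fixation; Times: 48 h induction, 1 h compound, 30 min dex at 37 °C; Read-out: per-cell GR-EGFP intensity, nucleus versus surrounding cytoplasmic ring, well-averaged.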
UPR CHOP act: apoptotic UPR (CHOP) activation; CHO-CHOP luciferase reporter, luminescence; percent of tunicamycin response over DMSO baseline; activation, % at 10 µM; 330,000 compounds, 0.34% hits;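 active = at 10 µM dose, activation of 40% or more, normalized to positive control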;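 also: 100% = tunicamycin at 10 µg/mL and 0% = DMSO alone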
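assay system = CHO CHOP reporter cells | amount = 500 CHO-CHOP cells per well | buffer or medium = F12 with 10% FBS | incubation = 16-18 h cell attachment, then 6 h compound exposure, 37 °C | detection = luminescence read with Steady-Glo | read-out = percent activation relative to tunicamycin control | controls = tunicamycin high control, DMSO low control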
T cruzi inh: blocks replication of Trypanosoma cruzi. T. cruzi beta-gal in NIH3T3, luminescence, 90 h. inhibition, % (test concentration not listed). 300,000 compounds, 1.4% hits. AID 1885;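 active = mean inhibition across valid replicates above about 55%, limit read from the data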;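 also: signal also drops with host cell toxicity which is not excluded here; 0% = plate median of DMSO wells and 100% = zero luminescence signal; higher percent means less beta-gal luminescence so fewer parasites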
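System: NIH/3T3 fibroblasts plus reporter T. cruzi. Medium: DMEM plus 2% FBS. Probe or stimulus: 5000 reporter trypomastigotes per well. Compound: single 50 nL compound addition per well in DMSO. Incubation: co-culture of at least 90 h after 3 h attachment. Detection: GalScreen β-gal luminescence, detergent lysis, 60 min. Evaluation: parasite load inhibition, %.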
The depositor's hits bear a star; ? = inconclusive; / = no result shown. Only a selection was taken, and hits are over-represented in it overall.

SMILES	XBP1 UPR activ	Lmaj promast	CHOP inhibitor	Dynein cargo inh	UPR CHOP act	T cruzi inh
COc1ccc(C[C@H]2CN3C(=NC[C@@H]3C(C)C)N2C[C@H](C)NC(=O)c2ccc(C)c(Br)c2)cc1	-1	68*	32	-1.4	-1	31
OCC1(CCc2ccccc2)CCN(Cc2cccn2-c2cccnc2)CC1	-1	61*	12	1.5	1	18
COc1ccccc1N1CCN(CC(=O)Nc2ccc(CN3CCCCC3)cc2)CC1	-1	64*	31	0.94	-1	7
Cc1ccccc1OCCCCCNCCO	/	62*	31	-0.98	/	-2
O=C1OC(c2ccc(F)cc2)=C/C1=C\c1ccc(O)cc1	5	/	/	/	3	-8
Nc1ccn(CC(=O)NCCNc2ccc([N+](=O)[O-])cn2)c(=O)n1	0	/	/	/	2	/
CCCN(CCC)CCCOC(=O)c1ccc(Cl)cc1Cl	-1	90*	-5	-0.84	-2	-15
CCCCC(=O)OCC(=O)N1N=C(c2c[nH]c3ccccc23)C(O)C1c1ccc(OC)cc1 (configuration not stated)	7	/	/	/	2	-15
CC(=O)Nc1ccc(N=NN2CCOCC2)cc1	-1	0	-5	-0.36	3	13
O=C(CN1CCCC1)Nc1ccc(Oc2ccc(NC(=O)CN3CCCC3)cc2)cc1	-2	79*	-20	-1.2	2	39
Cc1cccc(C)c1OCCCn1ccnc1	-3	/	/	/	1	-7
COc1ccc(NC(=O)/C(=C\c2ccc(OC)c(OC)c2)NC(=O)c2ccco2)cc1	-3	/	/	/	0	5
Cc1sc2nc(CSc3ccccc3)nc(N3CCN(C)CC3)c2c1C	0	98*	29	2.4	1	?
CCN(CC)CCN1C2=C(C(=O)CC(C)(C)C2)C(c2cccc(F)c2)C2=C1CC(C)(C)CC2=O	-1	22	25	-0.6	0	20
Cc1csc(C2=C(O)CN(CCc3ccccc3)C2=N)n1	-2	99*	31	-0.47	-4	5
Cc1cccc(CN2CCCC(C(=O)N3CCc4ccccc4C3)C2)c1 (configuration not stated)	1	95*	18	-0.29	-1	55*
COc1cc(C2NC(=O)NC(C)=C2C(=O)OC2CCCCC2)cc(Cl)c1O (configuration not stated)	3	/	/	/	-1	-12
C=CCn1c(NC(C)c2cc(Cl)ccc2O)nc2ccccc21 (configuration not stated)	-6	96*	54	2.8	-1	38
CCOc1cccc(-c2nc(C(N)=O)c3[nH]c(=O)n(-c4cccc(Cl)c4)c3n2)c1O	3	-8	95*	-0.68	1	6
O=C(NCCCN1CCOCC1)c1sc2cc([N+](=O)[O-])ccc2c1Cl	-1	86*	15	0.018	0	26
O=C(CN1CCN(c2ccccn2)CC1)N(c1ccccc1)c1ccc2ccccc2c1	1	97*	55	1.7	3	/
O=C(CN1CCN(Cc2ccccc2)CC1)N1CCCc2c1c(=O)oc1ccc(O)cc21	/	10	50	0.68	/	14
COc1cc(-c2nnc(COC(=O)c3ccc(C)o3)o2)cc(OC)c1OC	2	/	/	/	0	/
COC(=O)C1=CN(c2cc(C)cc(C)c2)C=C(C(=O)OC)C1c1cccc(F)c1	-1	/	/	/	-1	55*
CCN(C(=O)CCS(=O)(=O)c1ccc2c(c1)oc(=O)n2C)c1ccc(OC)cc1	-4	/	/	/	-1	0
SMILES	XBP1 UPR activ	Lmaj promast	CHOP inhibitor	Dynein cargo inh	UPR CHOP act	T cruzi inh
COc1ccc(S(=O)(=O)N(CC(=O)N2CCN(c3ccccc3OC)CC2)c2ccccc2)cc1	-4	91*	23	1.2	0	/
CCOC(=O)c1c(C)n(C(=O)c2ccco2)c(=O)n1C(=O)c1ccco1	-1	-4	85*	0.088	-1	-16
O=C(c1cc(Cl)ccc1OCc1ccccc1)N1CCOCC1	2	/	/	/	1	7
CN1C(=O)/C(=C\c2ccccc2F)Sc2ccc(C(=O)NC3CCN(Cc4ccccc4)CC3)cc21	-4	/	/	/	-1	61*
O=C(O)c1ccc(-n2ccnc2)c([N+](=O)[O-])c1	1	-7	8	-0.36	0	-5
CCCCCN(C(=O)CCC(=O)OCCOc1cccc(C)c1)c1c(N)n(CCCC)c(=O)[nH]c1=O	-4	/	/	/	1	11
CC1CN(CCCOc2ccccc2[N+](=O)[O-])CC(C)O1 (configuration not stated)	-2	90*	7	0.96	0	2
Cc1ccc(CNC(=O)CN(C(=O)C2(C)CC(=O)N=C3C=CC=CN32)c2cccc(C)c2C)cc1 (configuration not stated)	-1	/	/	/	1	11
O=c1oc2ccccc2c(O)c1/C=C1\C=Nc2ccccc21	-3	100*	-2	-0.37	1	13
O=C(NC1CC1)C1CCN(C2CCN(C(=O)CC3=CCCCC3)CC2)CC1	-2	75*	-10	-0.94	-1	8
c1ccc(CN2CCN(c3cnc4ccccc4n3)CC2)cc1	0	/	/	/	6	8
O=C(CS(=O)CC(=O)N(c1ccccc1)C(C(=O)NC1CCCC1)c1cccs1)Nc1ccc(F)cc1 (configuration not stated)	5	-3	12	-0.36	8	-13
COc1ccc(C)cc1Nc1n[n+](-c2ccccc2)c(-c2ccc(N(C)C)cc2)s1	5	/	/	/	26	47
Cn1c(NCc2c(O)ccc3ccccc23)nc2ccccc21	0	100*	17	0.051	-1	-5
Nc1cc(N)nc(SCC(=O)NC2CCCCCCC2)n1	2	/	/	/	0	/
COc1cc(OC)c(NC(=O)c2c(-c3ccccc3)noc2C)cc1Cl	3	94*	-3	-0.54	1	16
Cc1ccc(C(c2c(C)[nH][nH]c2=O)c2c(C)[nH][nH]c2=O)cc1[N+](=O)[O-]	-2	58*	32	0.8	0	-3
N=c1c2c(-c3ccccc3)c(-c3ccccc3)n(Cc3ccco3)c2ncn1CCN1CCOCC1	-1	100*	14	-0.78	0	67*

Screening results as filed in PubChem BioAssay.
